Assay results from different studies.
Protocols differ between the studies behind these lines.
UDP-N-acetylglucosamine--dolichyl-phosphate N-acetylglucosaminephosphotransferase: UDP-N-acetylglucosamine--dolichyl-phosphate N-acetylglucosaminephosphotransferase (Homo sapiens, UniProt Q9H3H5)
CHRM5: Muscarinic acetylcholine receptor M5 (CHRM5, Homo sapiens, UniProt P08912)
MPO: Myeloperoxidase (MPO, Homo sapiens, UniProt P05164)
CES2: Cocaine esterase (CES2, Homo sapiens, UniProt O00748)

Compound | target | observed | mode | technique | notes | IC50 [µM]
Cc1nn(-c2nc3ccccc3[nH]2)c(O)c1C(c1ccccn1)c1c(C)nn(-c2nc3ccccc3[nH]2)c1O | Cyclic GMP-AMP synthase (CGAS, Homo sapiens, UniProt Q8N884) | enzyme activity | inhibitor | – | – | > 40
CO[C@H]1[C@H](O[C@H]([C@H]2O[C@@H](n3ccc(=O)[nH]c3=O)[C@H](O)[C@@H]2O)[C@H](NCCCNC(=O)[C@@H](NC(=O)[C@@H](NC(=O)N[C@H](C(=O)O)C(C)C)[C@@H]2CCN=C(N)N2)[C@@H](O)C(C)C)C(=O)O)O[C@H](CN)[C@H]1O | UDP-N-acetylglucosamine--dolichyl-phosphate N-acetylglucosaminephosphotransferase | enzyme activity | inhibitor | – | – | > 50
O=C(CCNC(=O)CNC(=O)CC(c1ccccc1)(c1ccccc1)c1ccccc1)NCC1CCN(Cc2ccc(F)cc2)CC1 | CHRM5 | ligand displacement | – | radioligand | cell membranes | 35.2
NC/C(=C\F)COc1cccc(Cn2c(=S)[nH]c(=O)c3[nH]cnc32)c1 | MPO | enzyme activity | inhibitor | fluorescence | – | 0.017
CC[N+](CC)(CC)Cc1ccccc1.CC[N+](CC)(CC)Cc1ccccc1.[Br][Co-2]([Br])([Br])[Br] | MPO | enzyme activity | inhibitor | absorbance | – | 8.53
CC(C)OCCn1c(=S)[nH]c(=O)c2[nH]ccc21 | MPO | enzyme activity | inhibitor | fluorescence | – | 0.038
NCC(=O)O | ltaA (Aeromonas jandaei, UniProt O07051) | enzyme activity | inhibitor | – | – | 990
CCc1cc2c(cc1N1CCC(N3CCOCC3)CC1)C(C)(C)c1[nH]c3cc(C#N)ccc3c1C2=O | CES2 | enzyme activity | inhibitor | fluorescence | with preincubation | > 100
O=C(O[C@@H]1[C@@H](O)[C@H](Oc2cc(O)c3c(c2)O[C@H](c2ccccc2)CC3=O)O[C@@H]2COC(=O)c3cc(O)c(O)c(O)c3-c3c(cc(O)c(O)c3O)C(=O)O[C@@H]12)c1cc(O)c(O)c(O)c1 | Protein disulfide-isomerase A6 (PDIA6, Homo sapiens, UniProt Q15084) | enzyme activity | inhibitor | fluorescence | – | 1.5
COc1cc2c(cc1OC)C(=O)/C(=C/c1ccc(C)cc1F)C2 | CES2 | enzyme activity | inhibitor | fluorescence | with preincubation | > 100
O=C(CCNC(=O)CNC(=O)CC(c1ccccc1)(c1ccccc1)c1ccccc1)NC[C@@H]1CCCN(Cc2cccnc2F)C1 | CHRM5 | ligand displacement | – | radioligand | cell membranes | > 30
O=C(c1ccc(F)c(F)c1Nc1ccc(I)cc1F)N1CC(O)([C@@H]2CCCCN2)C1 | CES2 | enzyme activity | inhibitor | fluorescence | with preincubation | > 100
Cn1cc(C2=C(c3cn(CCCSC(=N)N)c4ccccc34)C(=O)NC2=O)c2ccccc21 | Serine/threonine-protein kinase 10 (STK10, Homo sapiens, UniProt O94804) | enzyme activity | inhibitor | – | – | 0.118
CO[C@H]1[C@H](O[C@H]([C@H]2O[C@@H](n3ccc(=O)[nH]c3=O)[C@H](O)[C@@H]2O)[C@H](NCCCNC(=O)[C@@H](NC(=O)[C@@H](NC(=O)N[C@H](C(=O)O)C(C)C)[C@@H]2CCN=C(N)N2)[C@@H](OC(=O)CCCCCCCCCCCCN(O)C(=N)N)C(C)C)C(=O)O)O[C@H](CN)[C@H]1O | UDP-N-acetylglucosamine--dolichyl-phosphate N-acetylglucosaminephosphotransferase | enzyme activity | inhibitor | – | – | 0.18
COc1cc2c(cc1OC)C(=O)/C(=C/c1cc3ccccc3c3ccccc13)C2 | CES2 | enzyme activity | inhibitor | fluorescence | with preincubation | 2.98
